Laboratory results reported in article PMC6583925 (Journal of medicinal chemistry, 2019).
Entries after “also recorded” stand apart in the source; their conditions may differ.

Target: T1, ABHD12 (Mus musculus, UniProt Q99LR1)
T1 sequence (Q99LR1 1-398): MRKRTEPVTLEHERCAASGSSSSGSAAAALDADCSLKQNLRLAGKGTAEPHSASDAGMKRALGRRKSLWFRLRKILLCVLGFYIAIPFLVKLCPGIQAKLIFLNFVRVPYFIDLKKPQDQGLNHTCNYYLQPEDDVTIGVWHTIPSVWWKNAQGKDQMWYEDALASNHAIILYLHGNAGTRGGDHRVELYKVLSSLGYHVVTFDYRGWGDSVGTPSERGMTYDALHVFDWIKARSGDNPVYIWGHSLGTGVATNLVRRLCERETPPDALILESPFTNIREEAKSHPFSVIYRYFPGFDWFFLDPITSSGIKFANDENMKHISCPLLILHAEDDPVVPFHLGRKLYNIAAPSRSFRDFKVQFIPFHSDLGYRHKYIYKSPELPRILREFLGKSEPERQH
Experiment: gel-based competitive ABPP using the FP-Rh probe, mouse brain membrane proteome
Assay type: biochemical
Details: up to 10 μM
Procedure, shortened: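 Mouse brain membrane fraction was prepared by dounce homogenization in DPBS, a 1,400 × g clearing spin, and a 16,000 × g spin (45 min, 4 °C). Proteome (1 mg/mL) was pretreated with test compound (20 min rt for (thio)ureas; 45 min 37 °C for carbamates), then labeled with FP-Rh (1 μM final, 45 min, 37 °C). Samples were quenched in SDS loading buffer, separated by SDS-PAGE and read by in-gel fluorescence.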

Row | ABHD12 activity | SMILES
1 | negligible ABHD12 activity up to 10 μM | COc1ccc(N2CCN(C(=O)ON3C(=O)C4CN(Cc5ccc(Oc6ccccc6)cc5)CCN4C3=O)CC2)cc1 (stereo not shown) [ABC34]

Target: T1, ABHD12
Experiment: gel-based ABPP of mouse brain membrane proteome using the JJH350 probe
Assay type: biochemical
Details: JJH350 probe; SAR statements
Procedure, shortened: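 Mouse brain was dounce-homogenized in DPBS, cleared at 1,400 × g (3 min, 4 °C) and spun at 16,000 × g (45 min, 4 °C); the membrane pellet was washed and resuspended. Proteome (1 mg/mL) was pretreated with test compound (20 min rt for (thio)ureas; 45 min 37 °C for carbamates), then labeled with JJH350 (2 μM final, 45 min, 37 °C).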

Row | ABHD12 inhibitory activity, gel-based ABPP | SMILES
2 | less active than (R)-DO271 | FC(F)(F)Oc1ccc(Oc2ccnc(N3CCC[C@H](NC(=S)Nc4cccnc4)C3)c2Cl)c(Cl)c1 [(S)-DO271]
3 | exhibited ABHD12 inhibitory activity | Cc1cnc(N2CCC(NC(=S)Nc3cccnc3)CC2)c(Cl)c1 [DO129, N-3-Pyridyl-N’-[1-{3-chloro-5-(methyl)pyridin-2-yl}piperidin-4-yl]thiourea]
4 | substantial loss in activity | O=C(Nc1cccnc1)NC1CCN(c2ncc(C(F)(F)F)cc2Cl)CC1 [compound 8]
5 | diminished potency towards ABHD12 | COc1ccc(NC(=S)NC2CCN(c3ncc(C(F)(F)F)cc3Cl)CC2)cn1 [compound 9, N-{6-(methoxy)Pyridin-3-yl}-N’-[1-{3-chloro-5-(trifluoromethyl)pyridin-2-yl}piperidin-4-yl]thiourea]
6 | diminished potency towards ABHD12 | FC(F)(F)c1cnc(N2CCC(NC(=S)Nc3cnc4ccccc4c3)CC2)c(Cl)c1 [compound 10]
7 | diminished potency towards ABHD12 | FC(F)(F)c1cnc(N2CCC(NC(=S)N3CCCc4ccccc43)CC2)c(Cl)c1 [compound 11]
8 | near-complete loss | FC(F)(F)c1cnc(N2CCC(NC(=S)Nc3cccnc3)C2)c(Cl)c1 (stereo not shown) [compound 14]
9 | substantial reductions | FC(F)(F)c1cnc(N2CCCC(NC(=S)Nc3cccnc3)CC2)c(Cl)c1 (stereo not shown) [compound 15]
10 | weakened ABHD12 activity | CN(C(=S)Nc1cccnc1)C1CCN(c2ncc(C(F)(F)F)cc2Cl)CC1 [compound 20]
11 | abolished ABHD12 activity up to 5 μM | S=C(Nc1cccnc1)NC1CCN(c2ncccc2Cl)CC1 [compound 22]
12 | only a small loss in potency | FC(F)(F)c1ccc(N2CCC(NC(=S)Nc3cccnc3)CC2)nc1 [compound 23]
13 | even more deleterious effect | COc1ccnc(N2CCC(NC(=S)Nc3cccnc3)CC2)c1 [compound 31]
14 | increased potency | Fc1ccc(Oc2ccnc(N3CCC(NC(=S)Nc4cccnc4)CC3)c2)cc1 [compound 37]
15 | increased potency | FC(F)(F)Oc1ccc(Oc2ccnc(N3CCC(NC(=S)Nc4cccnc4)CC3)c2)cc1 [compound 38]
16 | did not alter potency | Cc1c(Oc2ccc(OC(F)(F)F)cc2)ccnc1N1CCC(NC(=S)Nc2cccnc2)CC1 [compound 40, N-3-Pyridyl-N’-(1-[3-methyl-4-{4-(trifluoromethoxy)phenoxy}pyridine-2-yl]piperidin-4-yl)thiourea]
17 | reduced ABHD12 inhibitory activity | N#Cc1c(Oc2ccc(OC(F)(F)F)cc2)ccnc1N1CCC(NC(=S)Nc2cccnc2)CC1 [compound 41]
18 | reduced ABHD12 inhibitory activity | FC(F)(F)Oc1ccc(Oc2ccnc(N3CCC(NC(=S)Nc4cccnc4)CC3)c2C(F)(F)F)cc1 [compound 42]

Row | SMILES | ABHD12 inhibitory activity, gel-based ABPP
19 | Cc1cnc(N2CCN(NC(=S)Nc3cccnc3)CC2)c(Cl)c1 [DO127] | did not show any ABHD12 inhibitory activity
20 | FC(F)(F)c1cnc(N2CCC(NC(=S)Nc3cccnc3)CC2)c(Cl)c1 [DO130] | ABHD12 inhibitory activity as commercial AW01275
21 | FC(F)(F)c1cnc(N2CCC(NC(=S)Nc3ccccc3)CC2)c(Cl)c1 [compound 12] | retained some ABHD12 inhibitory activity, albeit slightly lower than that of DO130
22 | FC(F)(F)c1cnc(N2CCCC(NC(=S)Nc3cccnc3)C2)c(Cl)c1 (stereo not shown) [compound 13, N-3-Pyridyl-N’-[1-{3-chloro-5-(trifluoromethyl)pyridin-2-yl}piperidin-3-yl]thiourea] | abolished ABHD12 inhibitory activity; also recorded: dramatically reduced ABHD12 inhibitory activity
23 | FC(F)(F)c1cnc(N2C3CCC2CC(NC(=S)Nc2cccnc2)C3)c(Cl)c1 (stereo not shown) [compound 21] | impaired ABHD12 activity relative to DO130
24 | FC(F)(F)c1ccnc(N2CCC(NC(=S)Nc3cccnc3)CC2)c1 [compound 24] | first sub-micromolar inhibitors in this series
25 | FC(F)(F)c1cccc(N2CCC(NC(=S)Nc3cccnc3)CC2)n1 [compound 26] | first sub-micromolar inhibitors in this series

Same assay, conditions: compared to 28 or 38

Row | increase in ABHD12 inhibitory activity | SMILES
26 | > 10 fold | FC(F)(F)Oc1ccc(Oc2ccnc(N3CCC(NC(=S)Nc4cccnc4)CC3)c2Cl)cc1 [compound 39]

Same assay, conditions: compared to DO264

Row | reduction in potency for ABHD12 inhibition | SMILES
27 | ~ 10,000 fold | FC(F)(F)Oc1ccc(Oc2ccnc(N3CCCC(NC(=S)Nc4cccnc4)C3)c2Cl)c(Cl)c1 (racemic) [(S,R)-DO271]

Same assay, conditions: relative to 39

Row | lower potency of regioisomers | SMILES
28 | 3–4 fold | FC(F)(F)Oc1cccc(Oc2ccnc(N3CCC(NC(=S)Nc4cccnc4)CC3)c2Cl)c1 [compound 43]
29 | 3–4 fold | FC(F)(F)Oc1ccccc1Oc1ccnc(N2CCC(NC(=S)Nc3cccnc3)CC2)c1Cl [compound 44]

Same assay, conditions: relative to the 4-CF3 analogue

Row | decrease in ABHD12 inhibitory activity on substituting the 4-CF3 group | SMILES
30 | ~ 3 fold | S=C(Nc1cccnc1)NC1CCN(c2cc(Cl)ccn2)CC1 [compound 30]

Target: T2, ABHD12 (Homo sapiens, UniProt Q8N2K0)
T2 sequence (Q8N2K0 1-398): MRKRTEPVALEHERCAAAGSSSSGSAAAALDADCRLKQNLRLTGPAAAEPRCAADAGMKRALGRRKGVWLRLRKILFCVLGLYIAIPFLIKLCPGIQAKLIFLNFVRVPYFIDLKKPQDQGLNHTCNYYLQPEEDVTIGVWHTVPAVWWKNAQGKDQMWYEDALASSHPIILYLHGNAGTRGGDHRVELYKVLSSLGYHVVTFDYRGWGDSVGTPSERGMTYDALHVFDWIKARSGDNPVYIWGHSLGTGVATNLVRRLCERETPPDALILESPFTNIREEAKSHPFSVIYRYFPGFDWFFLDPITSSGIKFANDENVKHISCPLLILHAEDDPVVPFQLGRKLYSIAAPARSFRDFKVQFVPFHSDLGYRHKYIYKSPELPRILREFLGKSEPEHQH
Experiment: lyso-PS hydrolysis
Assay type: biochemical
Details: 17:1 lyso-PS 100 μM
Procedure, shortened: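 Test compound preincubated 20 min at room temperature with ABHD12-overexpressing HEK293T membrane (0.25 mg/mL) in DPBS. 17:1 lyso-PS added (100 μM final) and run 30 min at 37 °C. Quench: 2:1 CHCl3/MeOH containing 1 nmol 15:0 FFA internal standard. Organic phase analysed by LC-MS, ESI negative mode, SIM at m/z 267.20 (17:1 FFA product) and 241.20 (15:0 FFA).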

Row | SMILES | ABHD12 inhibitory activity, lyso-PS substrate assay
31 | Cc1cnc(N2CCN(NC(=S)Nc3cccnc3)CC2)c(Cl)c1 [DO127] | did not show any ABHD12 inhibitory activity

System: serine hydrolases
Experiment: selectivity by gel-based ABPP with FP-Rh in mouse brain proteome
Assay type: biochemical
Details: FP-Rh probe
Procedure, shortened: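 Mouse brain homogenised in DPBS and cleared at 1,400 × g. Membranes pelleted at 16,000 × g (45 min, 4 °C) and resuspended in DPBS; used at 1 mg/mL. Test compound pretreatment: (thio)ureas 20 min at room temperature, NHH-carbamates 45 min at 37 °C. FP-Rh labelling (1 μM final) 45 min at 37 °C. Readout: 10% SDS-PAGE, in-gel fluorescence, band intensities quantified.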

Row | SMILES | selectivity / off-targets among serine hydrolases
32 | COc1ccc(N2CCN(C(=O)ON3C(=O)C4CN(C(=O)c5ccc(Oc6ccccc6)cc5)CCN4C3=O)CC2)cc1 (stereo not shown) [JJH329, 1,3-Dioxo-7-(4-phenoxybenzoyl)hexahydroimidazo[1,5-a]pyrazine-2(3H)-yl 4-(4-methoxyphenyl)piperazine-1-carboxylate] | ABHD6 was observed as the only off-target

Target: T1, ABHD12
Experiment: not given
Assay type: in vivo
Details: 30 mg/kg, i.p., mice
Procedure, shortened: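 Test compound was suspended in EtOH/PEG40 1:1 by bath sonication, then diluted with 9 volumes of DPBS (EtOH/PEG40/DPBS 1:1:18). Freshly prepared solution was given i.p. at 10 μL/g body weight. Mice were anesthetized with isoflurane and euthanized by cervical dislocation, and tissues were harvested. Tissue membrane proteomes were labeled with JJH350 (2 μM, 45 min, 37 °C), clicked to rhodamine azide and read by in-gel fluorescence.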

Row | in vivo inhibition of ABHD12 | SMILES
33 | only marginal inhibition of ABHD12 | COc1ccc(N2CCN(C(=O)ON3C(=O)C4CN(C(=O)c5ccc(Oc6ccccc6)cc5)CCN4C3=O)CC2)cc1 (stereo not shown) [JJH329, 1,3-Dioxo-7-(4-phenoxybenzoyl)hexahydroimidazo[1,5-a]pyrazine-2(3H)-yl 4-(4-methoxyphenyl)piperazine-1-carboxylate]

Target: T2, ABHD12
Experiment: not given
Assay type: biochemical
Details: FP-Rh probe 1 μM

Row | SMILES | time-dependent inhibition of ABHD12
34 | FC(F)(F)c1cnc(N2CCC(NC(=S)Nc3cccnc3)CC2)c(Cl)c1 [DO130] | did not show time-dependent inhibition of ABHD12
